Experimental data from ChEMBL document CHEMBL1157638, “Fluorescent epigenetic small molecule induces expression of the tumor suppressor ras-association domain family 1A and inhibits human prostate xenograft” (J Med Chem, 2010).
Calls of active or inactive are those of the source. The rule behind the calls is not given here.

Experiments:
[1] = tested on: PC-3; experiment: Growth inhibition of human PC3 cells after 24 hrs by trypan blue exclusion method; format: functional; settings: PC-3, 24 h
In short: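 PC-3 cells grown in phenol red-free IMEM with 10% FBS, 2 mM glutamine and penicillin/streptomycin at 37 °C, 5% CO2. Seeded in triplicate at 1.5 × 10⁴ cells/well. After 24 h, treated with DMSO vehicle or 1, 5, 15, 30 or 60 μM compound for 24 h. Cells trypsinized, stained with 0.4% trypan blue, and live and dead cells counted by hemocytometer. Mean ± SEM of three independent observations.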

[2] = tested on: PC-3; experiment: Decrease in DNA synthesis in human PC3 cells at 5 uM after 24 hrs by BrdU incorporation assay; format: functional, cell-based
In short: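 PC-3 cells were seeded at 2 × 10⁴ cells/well and exposed to 5 μM compound or DMSO for 24 h. BrdU incorporation was read by chemiluminescent cell proliferation ELISA on a luminometer. Background without anti-BrdU-peroxidase was subtracted and values were normalized to untreated control. Values are mean ± SEM.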

[3] = target: DNA (cytosine-5)-methyltransferase 1 (Homo sapiens) (UniProt P26358); experiment: Inhibition of DNA methyltransferase activity in human PC3 cells at 15 uM after 3 days; format: cell-based; settings: PC-3
DNA (cytosine-5)-methyltransferase 1 (Homo sapiens), sequence (P26358 whole entry): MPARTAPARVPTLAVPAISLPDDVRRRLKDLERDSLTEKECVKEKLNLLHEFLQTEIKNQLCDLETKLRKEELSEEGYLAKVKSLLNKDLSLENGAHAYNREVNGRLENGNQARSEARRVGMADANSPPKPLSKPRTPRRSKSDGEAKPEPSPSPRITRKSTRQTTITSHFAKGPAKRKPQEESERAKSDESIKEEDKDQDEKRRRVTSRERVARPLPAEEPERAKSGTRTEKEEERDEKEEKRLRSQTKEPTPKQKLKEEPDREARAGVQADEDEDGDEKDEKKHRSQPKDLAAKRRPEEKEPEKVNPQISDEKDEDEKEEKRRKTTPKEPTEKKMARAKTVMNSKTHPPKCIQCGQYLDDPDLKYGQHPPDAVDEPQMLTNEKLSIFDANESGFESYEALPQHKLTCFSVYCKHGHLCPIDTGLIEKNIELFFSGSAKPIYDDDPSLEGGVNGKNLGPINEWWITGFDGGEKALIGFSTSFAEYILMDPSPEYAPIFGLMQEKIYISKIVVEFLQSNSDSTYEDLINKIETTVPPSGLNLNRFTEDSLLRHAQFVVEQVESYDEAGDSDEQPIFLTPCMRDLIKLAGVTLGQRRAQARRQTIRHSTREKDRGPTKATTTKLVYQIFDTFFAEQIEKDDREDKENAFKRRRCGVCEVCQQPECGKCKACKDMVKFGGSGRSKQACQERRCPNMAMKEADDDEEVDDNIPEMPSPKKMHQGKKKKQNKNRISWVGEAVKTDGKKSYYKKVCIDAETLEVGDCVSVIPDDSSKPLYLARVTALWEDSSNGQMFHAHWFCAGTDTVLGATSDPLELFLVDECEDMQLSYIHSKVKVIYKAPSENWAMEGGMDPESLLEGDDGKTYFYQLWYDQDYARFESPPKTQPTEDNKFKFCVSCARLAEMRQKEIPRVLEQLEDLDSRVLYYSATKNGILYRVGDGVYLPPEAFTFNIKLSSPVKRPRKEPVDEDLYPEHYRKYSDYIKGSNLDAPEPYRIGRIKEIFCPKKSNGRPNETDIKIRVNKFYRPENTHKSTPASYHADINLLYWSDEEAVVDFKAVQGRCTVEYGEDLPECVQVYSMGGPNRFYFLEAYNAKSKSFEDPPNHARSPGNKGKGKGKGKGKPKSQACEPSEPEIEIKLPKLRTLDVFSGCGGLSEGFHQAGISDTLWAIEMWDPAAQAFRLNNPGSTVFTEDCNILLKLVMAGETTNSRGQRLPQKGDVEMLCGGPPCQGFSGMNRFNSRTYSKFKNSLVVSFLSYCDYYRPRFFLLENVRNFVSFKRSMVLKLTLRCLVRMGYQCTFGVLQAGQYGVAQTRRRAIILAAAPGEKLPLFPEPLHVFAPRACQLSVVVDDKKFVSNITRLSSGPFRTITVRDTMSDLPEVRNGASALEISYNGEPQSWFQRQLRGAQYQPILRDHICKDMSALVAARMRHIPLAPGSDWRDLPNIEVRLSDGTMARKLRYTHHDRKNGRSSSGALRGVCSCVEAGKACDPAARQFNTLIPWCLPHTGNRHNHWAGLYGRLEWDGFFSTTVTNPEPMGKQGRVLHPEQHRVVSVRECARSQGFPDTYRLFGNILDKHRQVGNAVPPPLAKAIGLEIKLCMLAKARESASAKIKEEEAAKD
In short: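 PC-3 cells in complete growth medium treated 3 days with compound, then harvested. Nuclear extracts prepared by kit protocol, and DNMT activity measured with a commercial DNMT activity kit against untreated cells. Mean of three independent experiments ± SEM.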

[4] = tested on: PC-3; experiment: Increase in RASSF1A gene expression in human PC3 cells at 15 uM after 3 days hrs by RT-PCR; format: functional
In short: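 PC-3 cells incubated 3 days with compound, then RNA extracted with TRIzol. 500 ng total RNA reverse-transcribed with random hexamers. RASSF1A amplified with previously described primers and conditions. Products run on 1.5% agarose and stained with ethidium bromide. Bands quantified by densitometry against untreated cells, with RASSF1A re-expression from the reference alkaloid set to 100%.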

[5] = tested on: PC-3; experiment: […] in RASSF1A gene expression in human PC3 cells at 15 uM after 3 days hrs by RT-PCR; format: functional, cell-based

Structure (SMILES)	GI50 [1]	Activity [2]	Activity [3]	Activity [4]	Activity [5]
COc1ccc2c(c1)[nH]c1cc(O)c(C)cc12	15.3 µM	Active	Active	–	–
COc1ccc2c(c1)[nH]c1c(C)c(OCc3ccccc3)ccc12	17.6 µM	Active	Active	50%	–
COc1ccc2c(c1)[nH]c1cc(OCc3ccccc3)c(C)cc12	48.9 µM	–	–	inactive	inactive
COc1ccc2c(c1)[nH]c1cc(OS(=O)(=O)c3cccc4c(N(C)C)cccc34)c(C)cc12	22.9 µM	–	–	inactive	inactive
COc1ccc2c(c1)[nH]c1c(C)c(O)ccc12	18.7 µM	–	Active	–	–
